The source made the active and inactive calls. The rule behind the calls is not given here.
Assays:
Salmonella typhimurium [1] = assay: Genotoxicity in Salmonella typhimurium TA1537 assessed as number of revertants per plate at 75 ug/plate in absence of rat liver S9 fraction by Ames test (reference value: 19 +/- 9); assay type: toxicity; conditions: salmonella enterica subsp. enterica serovar typhimurium
Plasmodium falciparum [2] = assay: Antimalarial activity against intraerythrocytic stage of Plasmodium falciparum assessed as time required to clear 99.9% of initial parasite population at 10 times IC50 preincubated for 24 hrs followed by [3H]-hypoxanthine addition measured after 24 hrs by scintillation counting method; assay type: functional
Procedure, shortened: (§1)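 In vitro P. falciparum parasite reduction ratio assay run at 10×, 30× and 100× IC50. Derived parameters: lag phase (time to maximal killing), PRR (parasites killed per life cycle) and PCT99.9% (time to clear 99.9% of the initial parasite population).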

Plasmodium falciparum [3] = assay: Antimalarial activity against intraerythrocytic stage of Plasmodium falciparum assessed as time required for maximal killing effect at 10 times IC50 preincubated for 24 hrs followed by [3H]-hypoxanthine addition measured after 24 hrs by scintillation counting method; assay type: functional; procedure, shortened: as §1
Plasmodium falciparum [4] = assay: Antimalarial activity against intraerythrocytic stage of Plasmodium falciparum assessed as parasite reduction ratio at 10 times IC50 preincubated for 24 hrs followed by [3H]-hypoxanthine addition measured after 24 hrs by scintillation counting method; assay type: functional; procedure, shortened: as §1
Plasmodium falciparum [5] = assay: Antimalarial activity against chloroquine-resistant Plasmodium falciparum W2 infected in human erythrocytes after 48 hrs by YOYO-1 dye based flow cytometric analysis; assay type: functional, cell-based; conditions: W2, 48 h
Procedure, shortened: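 P. falciparum W2 cultures were exposed to the compound for 48 h, with artemisinin and chloroquine as reference controls. IC50 was taken from two independent replicates.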

Plasmodium falciparum [6] = assay: Antimalarial activity against Plasmodium falciparum 3D7 0087/N9 infected in NOD/SCID IL2R gamma null mouse assessed as decrease in parasitemia at 1 to 100 mg/kg up to 7 days post infection; assay type: functional, organism-based
Procedure, shortened: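 The P. falciparum 3D70087/N9 strain grew in the peripheral blood of NODscidIL2Rγnull mice engrafted with human erythrocytes. Compounds were given orally once a day for four consecutive days.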

Salmonella typhimurium [7] = assay: Genotoxicity in Salmonella typhimurium TA98 assessed as number of rrevertants per plate at 2 ug/plate in presence of rat liver S9 fraction by Ames test (reference value: 19 +/- 8); assay type: toxicity; conditions: salmonella enterica subsp. enterica serovar typhimurium
Salmonella typhimurium [8] = assay: Genotoxicity in Salmonella typhimurium TA100 assessed as number of revertants per plate at 2 ug/plate in presence of rat liver S9 fraction by Ames test (reference value: 141 +/- 1); assay type: toxicity; conditions: salmonella enterica subsp. enterica serovar typhimurium
Procedure, shortened: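 TA100 positive control under S9 activation: 2-aminoanthracene at 2.0 μg/plate, plate incorporation, average revertants per plate.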

Salmonella typhimurium [9] = assay: Genotoxicity in Salmonella typhimurium TA1535 assessed as number of revertants per plate at 2 ug/plate in presence of rat liver S9 fraction by Ames test (reference value: 10); assay type: toxicity; conditions: salmonella enterica subsp. enterica serovar typhimurium
Salmonella typhimurium [10] = assay: Genotoxicity in Salmonella typhimurium TA1537 assessed as number of revertants per plate at 2 ug/plate in presence of rat liver S9 fraction by Ames test (reference value: 11 +/- 4); assay type: toxicity; conditions: salmonella enterica subsp. enterica serovar typhimurium
Escherichia coli [11] = assay: Genotoxicity in Escherichia coli WP2uvrA assessed as number of revertants per plate at 15 ug/plate in presence of rat liver S9 fraction by Ames test (reference value: 42 +/- 6); assay type: toxicity
Plasmodium falciparum [12] = assay: Antimalarial activity against Plasmodium falciparum TM90C2B infected in human erythrocytes assessed as reduction in [3H]-hypoxanthine incorporation preincubated for 24 hrs followed by [3H]-hypoxanthine addition measured after 24 hrs by scintillation counting method; assay type: functional, cell-based
Plasmodium falciparum [13] = assay: Antimalarial activity against Plasmodium falciparum TM90C2A infected in human erythrocytes assessed as reduction in [3H]-hypoxanthine incorporation preincubated for 24 hrs followed by [3H]-hypoxanthine addition measured after 24 hrs by scintillation counting method; assay type: functional, cell-based
Plasmodium falciparum [14] = assay: Antimalarial activity against Plasmodium falciparum Dd2 infected in human erythrocytes assessed as reduction in [3H]-hypoxanthine incorporation preincubated for 24 hrs followed by [3H]-hypoxanthine addition measured after 24 hrs by scintillation counting method; assay type: functional, cell-based
Plasmodium falciparum [15] = assay: Antimalarial activity against Plasmodium falciparum NF54 infected in human erythrocytes assessed as reduction in [3H]-hypoxanthine incorporation preincubated for 24 hrs followed by [3H]-hypoxanthine addition measured after 24 hrs by scintillation counting method; assay type: functional, cell-based
Plasmodium falciparum [16] = assay: Antimalarial activity against Plasmodium falciparum HB3 infected in human erythrocytes assessed as reduction in [3H]-hypoxanthine incorporation preincubated for 24 hrs followed by [3H]-hypoxanthine addition measured after 24 hrs by scintillation counting method; assay type: functional, cell-based
Plasmodium falciparum [17] = assay: Antimalarial activity against Plasmodium falciparum T9/94 infected in human erythrocytes assessed as reduction in [3H]-hypoxanthine incorporation preincubated for 24 hrs followed by [3H]-hypoxanthine addition measured after 24 hrs by scintillation counting method; assay type: functional, cell-based
Plasmodium falciparum [18] = assay: Antimalarial activity against Plasmodium falciparum V1/S infected in human erythrocytes assessed as reduction in [3H]-hypoxanthine incorporation preincubated for 24 hrs followed by [3H]-hypoxanthine addition measured after 24 hrs by scintillation counting method; assay type: functional, cell-based
Plasmodium falciparum [19] = assay: Antimalarial activity against Plasmodium falciparum K1 infected in human erythrocytes assessed as reduction in [3H]-hypoxanthine incorporation preincubated for 24 hrs followed by [3H]-hypoxanthine addition measured after 24 hrs by scintillation counting method; assay type: functional, cell-based
Escherichia coli [20] = assay: Genotoxicity in Escherichia coli WP2uvrA assessed as number of revertants per plate at 1000 ug/plate in absence of rat liver S9 fraction by Ames test (reference value: 45 +/- 9); assay type: toxicity
Plasmodium falciparum [21] = assay: Antimalarial activity against Plasmodium falciparum 3D7 0087/N9 infected in NOD/SCID IL2R gamma null mouse assessed as decrease in parasitemia at 2.5 to 50 mg/kg up to 7 days post infection; assay type: functional, organism-based
Procedure, shortened: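 Human-erythrocyte-engrafted NODscidIL2Rγnull mice carrying P. falciparum Pf3D70087/N9 in peripheral blood; compound given orally once daily for four consecutive days.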

Plasmodium berghei = assay: Antimalarial activity against Plasmodium berghei infected in Swiss Webster mouse assessed as mouse survival rate at 30 mg/kg administered once daily via oral gavage for 4 consecutive days beginning 1 hr after infection measured from day 4 to day 20 post infection relative to control; assay type: functional
Procedure, shortened: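 P. berghei-infected erythrocytes taken from a previously infected mouse were injected intraperitoneally. Oral dosing, once daily for 4 consecutive days, began 1 h after infection, in polyethylene glycol 300/propylene glycol/water (55/25/20 by weight). Chloroquine at 30 mg/kg was the positive control, with a vehicle-only group. Percent survival was recorded daily from day 4 to day 20.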

Salmonella typhimurium [22] = assay: Genotoxicity in Salmonella typhimurium TA98 assessed as number of revertants per plate at 1 ug/plate in absence of rat liver S9 fraction by Ames test (reference value: 14 +/- 6); assay type: toxicity; conditions: salmonella enterica subsp. enterica serovar typhimurium

Question: How did the Activity (Salmonella typhimurium [1]) turn out when `Nc1c2ccccc2nc2ccccc12` [AMINACRINE] was run?
Answer: 430

Question: Which results are given for `C[C@@H]1CC[C@H]2[C@@H](C)C(=O)O[C@@H]3O[C@@]4(C)CC[C@@H]1[C@]32OO4` [ARTEMISININ]?
Answer: T99.9% (Plasmodium falciparum [2]): <24 h; Time (Plasmodium falciparum [3]): 0 h; log(ratio) (Plasmodium falciparum [4]): >4.8; IC50 (Plasmodium falciparum [5]): 6 nM; Activity (Plasmodium falciparum [6]): Active

Question: How did the Activity (Salmonella typhimurium [7]) turn out when `Nc1ccc2cc3ccccc3cc2c1` [2-AMINOANTHRACENE] was run?
Answer: 524

Question: And the Activity (Salmonella typhimurium [8])?
Answer: 550

Question: And the Activity (Salmonella typhimurium [9])?
Answer: 163

Question: And the Activity (Salmonella typhimurium [10])?
Answer: 82

Question: And the Activity (Escherichia coli [11])?
Answer: 311

Question: Which results are given for `CCc1nc(N)nc(N)c1-c1ccc(Cl)cc1` [PYRIMETHAMINE]?
Answer: IC50 (Plasmodium falciparum [12]): > 20 µM; T99.9% (Plasmodium falciparum [2]): 61 h; IC50 (Plasmodium falciparum [13]): > 20 µM; IC50 (Plasmodium falciparum [14]): > 20 µM; Time (Plasmodium falciparum [3]): 24 h; IC50 (Plasmodium falciparum [15]): 45 nM; log(ratio) (Plasmodium falciparum [4]): 2.9; IC50 (Plasmodium falciparum [16]): 3.38 µM; IC50 (Plasmodium falciparum [17]): 38 nM; IC50 (Plasmodium falciparum [18]): > 20 µM; IC50 (Plasmodium falciparum [19]): > 20 µM

Question: With `COS(C)(=O)=O` [METHANESULFONIC ACID METHYL ESTER] as the molecule, how does the Activity (Escherichia coli [20]) read?
Answer: 357

Question: With `CCN(CC)CCCC(C)Nc1ccnc2cc(Cl)ccc12` (stereo not drawn) [CHLOROQUINE] as the molecule, how does the T99.9% (Plasmodium falciparum [2]) read?
Answer: 34 h

Question: And the Activity (Plasmodium falciparum [21])?
Answer: Active

Question: And the Time (Plasmodium falciparum [3])?
Answer: 0 h

Question: What about the survival at 30 mg/kg (Plasmodium berghei) of the same molecule?
Answer: 100%

Question: How did the Activity (Salmonella typhimurium [22]) turn out when `O=[N+]([O-])c1ccc2c(c1)Cc1ccccc1-2` [2-NITROFLUORENE] was run?
Answer: 162

— ChEMBL document CHEMBL4038305, “Benzoxaborole Antimalarial Agents. Part 5. Lead Optimization of Novel Amide Pyrazinyloxy Benzoxaboroles and Identification of a Preclinical Candidate” (J Med Chem, 2017)
